Test results as given in ChEMBL document CHEMBL4033790, “Design and Synthesis of Novel Deuterated Ligands Functionally Selective for the γ-Aminobutyric Acid Type A Receptor (GABAAR) α6 Subtype with Improved Metabolic Stability and Enhanced Bioavailability” (J Med Chem, 2018).
≈ marks a conversion by molar mass, not a printed value. Calls of active or inactive are those of the source. No cut-off for these calls is given here.

Tests used:
[1] = molecular target: GABA-A receptor; alpha-3/beta-3/gamma-2 (Homo sapiens) (UniProt P18507+P28472+P34903); experiment: Positive allosteric modulation of GABA-A receptor alpha3beta3gamma2 (unknown origin) expressed in Xenopus laevis oocytes assessed as potentiation of EC3 GABA induced currents up to 100 uM at -60 mV holding potential by electrophysiological method relative to GABA; format: cell-based; conditions: tested as the 2H-labelled form
Method in brief: (§1)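 Stage 5–6 defolliculated Xenopus oocytes were injected with 2.5 ng total mRNA per oocyte: α1, α2, α3 or α5 with β3 and γ2 at 1:1:5, and α4 or α6 with β3 and γ2 at 3:1:5. Oocytes were kept ≥36 h at 18 °C in NDE medium before recording. Compounds were co-applied with GABA titrated to EC3-5 for each oocyte. Curves were fitted with the Hill equation; mean ± SEM from ≥3 oocytes across two batches.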

Mus musculus = experiment: Neurotoxicity in Swiss Webster mouse assessed as induction of motor impairment at 40 mg/kg administered via oral gavage measured after 10 to 60 mins by rotarod method; format: toxicity, organism-based; conditions: in vivo
Method in brief: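 Female mice were given a single oral gavage dose of 40 mg/kg, either in 50% PBS/40% propylene glycol/10% DMSO or, for poorly soluble compounds, in 2% polyethylene glycol plus 2.5% hydroxymethyl cellulose. Rotarod performance was tested 10, 30 and 60 min after dosing, with diazepam 5 mg/kg as positive control.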

[2] = Solubility of the compound in 0.01M HCl at pH 2 after 2 hrs by LC-MS analysis; format: physicochemical; conditions: buffer, pH 2, 2 h
Method in brief: (§2)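 10 mg compound dissolved in 2 mL DMAC; 10 μL of this added to 2 mL DI water (pH 7, sonicated) or 2 mL 0.01 M aq HCl (pH 2), held 2 h at 37 °C. Filtered through 0.45 micron filter, then quantified by LC-MS in SIM mode against calibration curves of standards in DMAC (n = 5); n=3.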

[3] = molecular target: GABA-A receptor; alpha-1/beta-3/gamma-2 (Homo sapiens) (UniProt P14867+P18507+P28472); experiment: Positive allosteric modulation of GABA-A receptor alpha1beta3gamma2 (unknown origin) expressed in Xenopus laevis oocytes assessed as potentiation of EC3 GABA induced currents up to 100 uM at -60 mV holding potential by electrophysiological method relative to GABA; format: cell-based; conditions: tested as the 2H-labelled form; method in brief: as §1
[4] = molecular target: GABA-A receptor; alpha-2/beta-3/gamma-2 (Homo sapiens) (UniProt P18507+P28472+P47869); experiment: Positive allosteric modulation of GABA-A receptor alpha2beta3gamma2 (unknown origin) expressed in Xenopus laevis oocytes assessed as potentiation of EC3 GABA induced currents up to 100 uM at -60 mV holding potential by electrophysiological method relative to GABA; format: cell-based; conditions: tested as the 2H-labelled form; method in brief: as §1
[5] = molecular target: GABA-A receptor; alpha-5/beta-3/gamma-2 (Homo sapiens) (UniProt P18507+P28472+P31644); experiment: Positive allosteric modulation of GABA-A receptor alpha5beta3gamma2 (unknown origin) expressed in Xenopus laevis oocytes assessed as potentiation of EC3 GABA induced currents up to 100 uM at -60 mV holding potential by electrophysiological method relative to GABA; format: cell-based; conditions: tested as the 2H-labelled form; method in brief: as §1
[6] = Metabolic stability in mouse liver microsomes assessed as parent compound remaining at 10 uM after 60 mins by LC-MS analysis; format: ADME, microsome; conditions: read-out: Stability
Method in brief: (§3)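 The 60 min samples of the microsomal incubation (10 μM compound, human or mouse liver microsomes at 0.5 mg/mL, NADPH regenerating system, 37 °C) were analysed by LC-MS. Detection used SIM mode with dual ESI/APCI ionization, calibrated to the retention times and masses of the parent and its O-demethylated metabolites. Peak intensities were measured.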

[7] = molecular target: GABA A receptor alpha-4/beta-3/gamma-2 (Homo sapiens) (UniProt P18507+P28472+P48169); experiment: Positive allosteric modulation of GABA-A receptor alpha4beta3gamma2 (unknown origin) expressed in Xenopus laevis oocytes assessed as potentiation of EC3 GABA induced currents up to 100 uM at -60 mV holding potential by electrophysiological method relative to GABA; format: cell-based; conditions: tested as the 2H-labelled form; method in brief: as §1
[8] = Metabolic stability in human liver microsomes assessed as parent compound remaining at 10 uM after 60 mins by LC-MS analysis; format: ADME, microsome; conditions: read-out: Stability; method in brief: as §3
[9] = Aqueous solubility of the compound in DI water at pH 7 after 2 hrs by LC-MS analysis; format: physicochemical; conditions: buffer, pH 7, 2 h; method in brief: as §2
[10] = molecular target: Muscarinic acetylcholine receptor M4 (Homo sapiens) (UniProt P08173); experiment: Displacement of [3H]-QNB from human recombinant M4 receptor expressed in HEK293 cells at 10 uM after 60 to 90 mins by scintillation counting; format: cell-based
Sequence of Muscarinic acetylcholine receptor M4 (Homo sapiens) (P08173 whole entry): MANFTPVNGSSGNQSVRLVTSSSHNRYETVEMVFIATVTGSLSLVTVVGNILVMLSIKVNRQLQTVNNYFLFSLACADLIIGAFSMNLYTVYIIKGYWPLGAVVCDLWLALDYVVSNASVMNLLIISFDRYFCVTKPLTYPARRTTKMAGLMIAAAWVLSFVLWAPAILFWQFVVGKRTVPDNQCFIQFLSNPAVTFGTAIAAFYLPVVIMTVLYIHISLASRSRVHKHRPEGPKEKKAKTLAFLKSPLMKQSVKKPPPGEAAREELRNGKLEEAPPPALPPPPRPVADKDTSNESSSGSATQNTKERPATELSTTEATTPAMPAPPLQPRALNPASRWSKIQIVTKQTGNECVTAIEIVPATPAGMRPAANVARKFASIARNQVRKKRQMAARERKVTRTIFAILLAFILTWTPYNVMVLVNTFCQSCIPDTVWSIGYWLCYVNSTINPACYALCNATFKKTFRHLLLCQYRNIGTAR
Method in brief: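 Primary single-concentration radioligand displacement screen run by the NIMH Psychoactive Drug Screening Program across a 46-target panel that includes hERG. The read-out is percent inhibition of specific radioligand binding. Any compound displacing more than 50% of radioligand went on to secondary binding assays to determine Ki.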

[11] = molecular target: GABA-A receptor; alpha-6/beta-3/gamma-2 (Homo sapiens) (UniProt P18507+P28472+Q16445); experiment: Positive allosteric modulation of GABA-A receptor alpha6beta3gamma2 (unknown origin) expressed in Xenopus laevis oocytes assessed as potentiation of EC3 GABA induced currents up to 10 uM at -60 mV holding potential by electrophysiological method; format: cell-based; conditions: tested as the 2H-labelled form; method in brief: as §1
[12] = molecular target: Voltage-gated inwardly rectifying potassium channel KCNH2 (Homo sapiens, UniProt Q12809); experiment: Displacement of [3H]-dofetilide from human ERG expressed in HEK cell membranes at >10 uM after 60 to 90 mins by scintillation counting
Sequence of Voltage-gated inwardly rectifying potassium channel KCNH2 (Q12809 whole entry): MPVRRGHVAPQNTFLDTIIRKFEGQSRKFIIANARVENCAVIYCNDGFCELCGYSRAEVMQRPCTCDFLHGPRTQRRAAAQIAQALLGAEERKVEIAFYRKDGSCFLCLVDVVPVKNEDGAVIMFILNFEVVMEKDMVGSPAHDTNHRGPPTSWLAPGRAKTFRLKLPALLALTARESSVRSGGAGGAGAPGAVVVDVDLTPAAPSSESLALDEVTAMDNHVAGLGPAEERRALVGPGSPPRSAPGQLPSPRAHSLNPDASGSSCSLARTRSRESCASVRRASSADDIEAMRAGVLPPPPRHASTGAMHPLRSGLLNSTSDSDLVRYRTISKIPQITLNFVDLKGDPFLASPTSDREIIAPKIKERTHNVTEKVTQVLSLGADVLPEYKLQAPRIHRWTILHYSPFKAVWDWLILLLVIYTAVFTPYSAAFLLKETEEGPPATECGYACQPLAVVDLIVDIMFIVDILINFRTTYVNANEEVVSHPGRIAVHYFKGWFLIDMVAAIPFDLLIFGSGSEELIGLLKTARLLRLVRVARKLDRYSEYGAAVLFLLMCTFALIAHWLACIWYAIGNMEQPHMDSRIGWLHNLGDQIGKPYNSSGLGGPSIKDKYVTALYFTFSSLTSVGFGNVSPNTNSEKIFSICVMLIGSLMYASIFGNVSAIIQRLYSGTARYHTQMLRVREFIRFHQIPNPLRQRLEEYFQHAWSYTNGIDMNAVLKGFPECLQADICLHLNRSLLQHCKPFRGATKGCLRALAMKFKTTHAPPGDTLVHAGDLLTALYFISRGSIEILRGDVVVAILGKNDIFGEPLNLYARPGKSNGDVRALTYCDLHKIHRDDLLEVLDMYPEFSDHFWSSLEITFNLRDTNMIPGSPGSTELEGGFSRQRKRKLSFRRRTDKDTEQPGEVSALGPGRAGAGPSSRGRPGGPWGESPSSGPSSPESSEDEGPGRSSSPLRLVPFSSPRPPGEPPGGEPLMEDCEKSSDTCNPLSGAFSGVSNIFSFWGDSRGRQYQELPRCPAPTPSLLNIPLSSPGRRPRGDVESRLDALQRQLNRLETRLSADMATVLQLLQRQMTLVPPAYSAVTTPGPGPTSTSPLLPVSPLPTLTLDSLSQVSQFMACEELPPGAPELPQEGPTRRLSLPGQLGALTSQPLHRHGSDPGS

Compound: COc1ccc2c3nn(-c4ccc(OC)nc4)c(=O)c-3c[nH]c2c1
- Activity [1]: inactive
- Activity (Mus musculus): Non-Toxic
- solubility [2]: 115.4 µM (≈ 37.2 µg/mL)
- Activity [3]: inactive
- Activity [4]: inactive
- Activity [5]: inactive
- remaining at 1 h, 10 µM [6]: 74.8%
- Activity [7]: inactive
- remaining at 1 h, 10 µM [8]: 92.8%
- solubility [9]: 67.2 µM (≈ 21.7 µg/mL)
- inhibition [10]: Active
- Activity [11]: Active
- inhibition (INH) [12]: Not Active
